Measured values reported in ChEMBL document CHEMBL5385869, “Novel 4-aminoquinolines: Synthesis, inhibition of the Mycobacterium tuberculosis enoyl-acyl carrier protein reductase, antitubercular activity, SAR, and preclinical evaluation” (Eur J Med Chem, 2023).
≈ marks a conversion by molar mass, not a printed value. Calls of active or inactive are those of the source. The calls are words filed in the database; no cut-off is given here.

Key:
[1] = target: T1, Enoyl-[acyl-carrier-protein] reductase [NADH] (Mycobacterium tuberculosis, UniProt P9WGR1); assay: Binding affinity to wild type Mycobacterium tuberculosis InhA assessed as inhibition constant in presence of NADH, DD-CoA by spectrophotometry based analysis
T1 sequence (P9WGR1 whole entry): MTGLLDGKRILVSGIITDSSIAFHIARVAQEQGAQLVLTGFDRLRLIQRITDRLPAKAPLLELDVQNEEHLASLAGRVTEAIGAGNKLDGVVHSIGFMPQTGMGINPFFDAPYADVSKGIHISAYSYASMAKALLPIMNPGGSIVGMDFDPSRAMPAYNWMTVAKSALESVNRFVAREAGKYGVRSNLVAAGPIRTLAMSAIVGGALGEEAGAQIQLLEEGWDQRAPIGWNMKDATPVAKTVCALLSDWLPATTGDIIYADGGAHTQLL

[2] = tested on: Mycobacterium tuberculosis; assay: Antibacterial activity against Mycobacterium tuberculosis H37Rv ATCC 27294 infected in CF-1 mouse assessed as reversal of bacterial growth in spleen at 150 uM/kg, po administered daily for 14 days starting from 7 days post infection; assay type: functional, organism-based; settings: time 14.0 day
How it was run: (§1)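 Lung and spleen homogenates plated for CFU counts and compared with vehicle and early-control groups.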

[3] = target: T1, Enoyl-[acyl-carrier-protein] reductase [NADH]; assay: Binding affinity to Mycobacterium tuberculosis H37Rv InhA assessed as dissociation constant in presence of NADH, octenoyl-CoA and KatG
[4] = target: T1, Enoyl-[acyl-carrier-protein] reductase [NADH]; assay: Binding affinity to wild type Mycobacterium tuberculosis InhA assessed as inhibition constant for formation of enzyme-inhibitor complex in presence of NADH and DD-CoA by spectrophotometry based analysis
[5] = tested on: Mycobacterium tuberculosis; assay: Antibacterial activity against pan-sensitive Mycobacterium tuberculosis H37Rv ATCC 27294 measured after 7 days by resazurin dye based assay; assay type: functional; settings: H37Rv ATCC 27294, 168 h, time 7 day
How it was run: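 Resazurin reduction microplate assay (REMA) in Middlebrook 7H9 broth with 10% ADC and 5% DMSO. Compounds come from 2 mg/mL DMSO stocks and are 2-fold serially diluted, top concentration 0.08–40 μg/mL depending on solubility. MIC is the lowest concentration preventing the blue-to-pink colour change. Three independent experiments; the reported value is the modal or the highest value.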

[6] = tested on: Mycobacterium tuberculosis; assay: Bactericidal activity in Mycobacterium tuberculosis H37Rv ATCC 27294 infected in CF-1 mouse assessed as reduction in bacterial growth in lungs at 150 uM/kg, po administered daily for 14 days starting from 7 days post infection; assay type: functional, organism-based; settings: time 14.0 day; how it was run: as §1
[7] = Chemical stability in PBS at pH 7.4 assessed as reduction in parent compound at 1 to 10 uM measured after 24 hrs by HPLC-EM/MS analysis; assay type: physicochemical; settings: dose 1-10 µM, read-out: Drug degradation
How it was run: (§2)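 Compounds at 1–10 μM incubated 24 h at 37 °C in three media: pH 1.2 (0.1 M HCl), pH 7.4 (PBS) and pH 9.1 (0.1 M NH4HCO3). Remaining parent compound quantified afterward.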

[8] = Cytotoxicity against African green monkey Vero cells assessed as reduction in cell viability incubated for 72 hrs by MTT assay; assay type: toxicity, cell-based; settings: chlorocebus sabaeus
How it was run: (§3)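 Cells grown in DMEM with 10% FBS. HepG2 seeded at 4 × 10³ and Vero at 2 × 10³ cells/well, 24 h before dosing. Compounds at 1, 5 and 20 μM in 1% DMSO for 72 h at 37 °C, 5% CO2. MTT readout: 5 mg/mL reagent for 4 h, absorbance at 595 nm. Neutral red readout: 25 μg/mL dye for 3 h, then acid-ethanol desorb. Viability is expressed relative to 1% DMSO controls.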

[9] = Chemical stability in 0.1 M HCl solution at pH 1.2 assessed as parent compound remaining at 1 to 10 uM measured after 24 hrs by HPLC-EM/MS analysis; assay type: physicochemical; settings: dose 1-10 µM, read-out: Stability; how it was run: as §2
[10] = Selectivity index, ratio of CC50 for African green monkey Vero cells by neutral red uptake assay to MIC for pan-sensitive Mycobacterium tuberculosis H37Rv ATCC 27294; assay type: toxicity, cell-based; settings: read-out: Selectivity Index
[11] = Chemical stability in PBS at pH 7.4 assessed as parent compound remaining at 1 to 10 uM measured after 24 hrs by HPLC-EM/MS analysis; assay type: physicochemical; settings: dose 1-10 µM, read-out: Stability; how it was run: as §2
[12] = Chemical stability in 0.1 M NH4HCO3 solution at pH 9.1 assessed as parent compound remaining at 1 to 10 uM measured after 24 hrs by HPLC-EM/MS analysis; assay type: physicochemical; settings: dose 1-10 µM, read-out: Stability; how it was run: as §2
[13] = Cytotoxicity against human HepG2 cells assessed as reduction in cell viability incubated for 72 hrs by MTT assay; assay type: toxicity, cell-based; how it was run: as §3
[14] = target: T2, Enoyl-[acyl-carrier-protein] reductase [NADH] (Mycobacterium tuberculosis) (UniProt P9WGR1); assay: Binding affinity to Mycobacterium tuberculosis InhA assessed as change in enthalpy at 250 uM in presence of NADH by fluorescence spectroscopy
T2 sequence (whole entry): T1 sequence (P9WGR1 whole entry)

[15] = Selectivity index, ratio of CC50 for African green monkey Vero cells by MTT assay to MIC for pan-sensitive Mycobacterium tuberculosis H37Rv ATCC 27294; assay type: toxicity, cell-based; settings: read-out: Selectivity Index
[16] = target: T1, Enoyl-[acyl-carrier-protein] reductase [NADH]; assay: Binding affinity to Mycobacterium tuberculosis InhA assessed as dissociation constant at 250 uM at 25 degreeC in presence of NADH by fluorescence spectroscopy
How it was run: (§4)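 Titration of pre-formed MtInhA:NADH complex (2 mL of 3 μM enzyme with 20 μM NADH), adding microliter aliquots of 250 μM ligand stock with dilution kept ≤1%. Intrinsic fluorescence read at 295 nm excitation, 310–500 nm emission. Temperatures 15, 20, 25 and 30 °C. KD is fitted to a hyperbolic isotherm. ΔH°, ΔS° and ΔG° come from van't Hoff analysis of KD across temperatures.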

[17] = target: T2, Enoyl-[acyl-carrier-protein] reductase [NADH] (Mycobacterium tuberculosis); assay: Binding affinity to Mycobacterium tuberculosis InhA assessed as change in entropy at 250 uM in presence of NADH by fluorescence spectroscopy
[18] = Selectivity index, ratio of CC50 for human HepG2 cells by neutral red uptake assay to MIC for pan-sensitive Mycobacterium tuberculosis H37Rv ATCC 27294; assay type: toxicity; settings: read-out: Selectivity Index
Acinetobacter baumannii = assay: Antibacterial activity against multidrug-resistant Acinetobacter baumannii clinical isolates assessed as inhibition of bacterial growth at 20 uM by broth microdilution method; assay type: functional, organism-based
How it was run: (§5)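 Broth microdilution in triplicate against a small bacterial panel, with compounds tested at 20 μM for growth inhibition.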

Staphylococcus aureus = assay: Antibacterial activity against Staphylococcus aureus ATCC 25923 assessed as inhibition of bacterial growth at 20 uM by broth microdilution method; assay type: functional, organism-based; how it was run: as §5
[19] = Metabolic stability in rat liver microsomes assessed as half life at 2 uM measured upto 30 mins by HPLC/MS/MS analysis; assay type: ADME, Microsome
How it was run: (§6)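 Compounds at 2 μM incubated at 37 °C with 1 mg/mL rat liver microsomes containing NADPH. Parent compound consumption followed over time.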

[20] = Metabolic stability in rat liver microsomes assessed as intrinsic clearance at 2 uM measured upto 30 mins by HPLC/MS/MS analysis; assay type: ADME, Microsome; settings: read-out: CLH; how it was run: as §6
[21] = target: T1, Enoyl-[acyl-carrier-protein] reductase [NADH]; assay: Inhibition of Mycobacterium tuberculosis InhA-catalysed chemical reaction in presence of NADH measured for 1 min by UV/Visible spectrophotometry
How it was run: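 Recombinant MtInhA reaction at 25 °C in 100 mM Pipes pH 7.0, started by adding 2.2 μM enzyme and followed for 1 min. Substrate is DD-CoA, made from 2-trans-dodecenoic acid and CoA.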

[22] = target: T1, Enoyl-[acyl-carrier-protein] reductase [NADH]; assay: Competitive inhibition of Mycobacterium tuberculosis InhA using varying concentrations of DD-CoA as substrate assessed as inhibition constant for enzyme-inhibitor binary complex in presence of NADH by Lineweaver-Burk plot analysis
How it was run: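 Steady-state kinetics with recombinant MtInhA in 100 mM Pipes pH 7.0 at 25 °C. NADH fixed at 60 μM, DD-CoA varied 15–135 μM, inhibitor at fixed-varied levels of 0.2–4 μM. Kis is fitted to the competitive inhibition equation.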

[23] = target: T2, Enoyl-[acyl-carrier-protein] reductase [NADH] (Mycobacterium tuberculosis); assay: Time dependent inhibition of Mycobacterium tuberculosis InhA
Escherichia coli = assay: Antibacterial activity against Escherichia coli ATCC 25922 assessed as inhibition of bacterial growth at 20 uM by broth microdilution method; assay type: functional, organism-based; how it was run: as §5
[24] = Cytotoxicity against African green monkey Vero cells assessed as reduction in cell viability incubated for 72 hrs by neutral red uptake assay; assay type: toxicity, cell-based; settings: chlorocebus sabaeus; how it was run: as §3
[25] = target: T1, Enoyl-[acyl-carrier-protein] reductase [NADH]; assay: Noncompetitive inhibition of Mycobacterium tuberculosis InhA using DD-CoA as substrate assessed as inhibition constant for enzyme-inhibitor binary complex in presence of varying concentrations of NADH by double reciprocal plot analysis
[26] = target: T1, Enoyl-[acyl-carrier-protein] reductase [NADH]; assay: Noncompetitive inhibition of Mycobacterium tuberculosis InhA using DD-CoA as substrate assessed as inhibition constant for enzyme-substrate-inhibitor ternary complex in presence of varying concentrations of NADH by double reciprocal plot analysis
[27] = Selectivity index, ratio of CC50 for human HepG2 cells by MTT assay to MIC for pan-sensitive Mycobacterium tuberculosis H37Rv ATCC 27294; assay type: toxicity; settings: read-out: Selectivity Index
[28] = target: T2, Enoyl-[acyl-carrier-protein] reductase [NADH] (Mycobacterium tuberculosis); assay: Binding affinity to Mycobacterium tuberculosis InhA assessed as gibbs free energy change at 250 uM in presence of NADH by fluorescence spectroscopy; how it was run: as §4
[29] = Solubility of compound in PBS at pH 7.4 at 1 mg incubated for 4 hrs under shaking conditions by liquid chromotography; assay type: physicochemical
How it was run: (§7)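 1 mg of compound was added to 1 mL of PBS pH 7.4 or 0.1 M HCl, in triplicate. Suspensions were vortexed 1 min, shaken 4 h at 25 °C, then centrifuged 13000 rpm for 15 min at 25 °C. Supernatant was quantified by reverse-phase UHPLC (UV 260–280 nm) against a single-point calibration of compound in DMSO.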

[30] = Permeability of compound at 10 uM measured after 5 hrs by PAMPA assay; assay type: ADME; settings: read-out: permeability
How it was run: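 PAMPA: compounds at 10 μM in 2% DMSO added to a pH 7.4 donor phase, 5 h at room temperature. Receptor-side concentration (pH 7.4) measured to derive permeation rate. Alprenolol is the analytical control.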

[31] = Solubility of compound in 0.1 M HCl solution at pH 1.2 at 1 mg incubated for 4 hrs under shaking conditions by liquid chromotography; assay type: physicochemical; how it was run: as §7
[32] = Cytotoxicity against human HepG2 cells assessed as reduction in cell viability incubated for 72 hrs by neutral red uptake assay; assay type: toxicity, cell-based; how it was run: as §3
Klebsiella pneumoniae = assay: Antibacterial activity against multidrug-resistant Klebsiella pneumoniae clinical isolates assessed as inhibition of bacterial growth at 20 uM by broth microdilution method; assay type: functional, organism-based; how it was run: as §5

In the case of `NNC(=O)c1ccncc1` [ISONIAZID], the Ki [1] is reported as 0.75 nM, the Activity [2] is reported as “Active” and the Kd [3] is reported as under 0.4 nM. For the same compound, the Ki [4] was 16 nM, the MIC [5] was 2.3 µM (≈ 0.315 µg/mL) and the Activity [6] was “Active”.
Compound `CSc1ccc2nc(C)cc(Nc3ccc(N4CCCCC4)cc3)c2c1` has a degraded at 24 h, up to 10 µM [7] of over 30%, a CC50 at 72 h [8] of 11100 nM and a remaining at 24 h, up to 10 µM [9] of 100%. For the same compound, the selectivity ratio [10] was 21.2, the remaining at 24 h, up to 10 µM [11] was 68% and the remaining at 24 h, up to 10 µM [12] was 100%. For the same compound, the CC50 at 72 h [13] was 5900 nM, the deltaH [14] was -25.8 kcal/mol and the selectivity ratio [15] was 27.7. For the same compound, the Kd [16] was 870 nM, the deltaS [17] was -55.7 cal/mol/K and the selectivity ratio [18] was 30.5. For the same compound, the Activity (Acinetobacter baumannii) was “inactive”, the Activity (Staphylococcus aureus) was “inactive” and the half-life at 2 µM [19] was 5.9 min. The CLint scaled at 2 µM [20] was 60 mL/min/kg, the IC50 [21] was 1000 nM and the Ki [22] was 620 nM. For the same compound, the TDI [23] was “inactive”, the Activity (Escherichia coli) was “inactive” and the CC50 at 72 h [24] was 8500 nM. It also gave a Ki [25] of 430 nM, a Ki [26] of 410 nM and an MIC [5] of 0.4 µM (≈ 0.145 µg/mL). For the same compound, the selectivity ratio [27] was 14.7, the deltaG [28] was -8.3 kcal/mol and the solubility thermodynamic at 4 h [29] was 38 µM (≈ 13.8 µg/mL). For the same compound, the Papp at 5 h, 10 µM [30] was 0.03 ×10⁻⁶ cm/s, the solubility thermodynamic at 4 h [31] was over 2700 µM and the CC50 at 72 h [32] was 12200 nM. For the same compound, the Activity (Klebsiella pneumoniae) was “inactive”.
